The results in this text go back to ChEMBL document CHEMBL1132468, “5-(Tryptophyl)amino-1,3-dioxoperhydropyrido[1,2-c]pyrimidine-based potent and selective CCK(1) receptor antagonists: structural modifications at the tryptophan domain” (J Med Chem, 1999).

In assay [1] the target is T1, Cholecystokinin receptor type A (Rattus norvegicus, UniProt P30551).
T1 sequence (P30551 whole entry): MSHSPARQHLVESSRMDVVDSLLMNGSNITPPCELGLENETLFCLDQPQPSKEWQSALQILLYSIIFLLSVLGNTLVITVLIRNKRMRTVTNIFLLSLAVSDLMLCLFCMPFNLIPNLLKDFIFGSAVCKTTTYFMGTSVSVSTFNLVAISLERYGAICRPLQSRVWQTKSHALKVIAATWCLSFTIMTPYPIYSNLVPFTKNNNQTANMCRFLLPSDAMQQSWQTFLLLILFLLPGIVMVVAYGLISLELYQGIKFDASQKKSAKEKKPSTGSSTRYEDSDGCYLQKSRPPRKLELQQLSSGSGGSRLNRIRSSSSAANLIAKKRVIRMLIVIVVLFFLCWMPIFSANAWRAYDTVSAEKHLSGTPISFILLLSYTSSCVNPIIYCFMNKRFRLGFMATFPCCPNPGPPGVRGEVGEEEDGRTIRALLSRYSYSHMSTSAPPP
Put plainly: Binding affinity by competitive inhibition of the radioligand [3H]pCCK-8 at Cholecystokinin type A receptor from rat pancreas. Put shortly: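 Rat pancreas homogenized in Pipes HCl pH 6.5 with 30 mM MgCl2, centrifuged twice at 50000g, 4 °C. Membranes (0.2 mg protein/tube) incubated with 0.5 nM [3H]pCCK-8 plus bacitracin and soybean trypsin inhibitor (0.2 mg/mL each) for 120 min at 25 °C. Ki from displacement curves by Cheng–Prusoff. Seven concentrations in triplicate, at least three experiments.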

Assay [2] deals with T2, Gastrin/cholecystokinin type B receptor (Rattus norvegicus, UniProt P30553).
T2 sequence (P30553 whole entry): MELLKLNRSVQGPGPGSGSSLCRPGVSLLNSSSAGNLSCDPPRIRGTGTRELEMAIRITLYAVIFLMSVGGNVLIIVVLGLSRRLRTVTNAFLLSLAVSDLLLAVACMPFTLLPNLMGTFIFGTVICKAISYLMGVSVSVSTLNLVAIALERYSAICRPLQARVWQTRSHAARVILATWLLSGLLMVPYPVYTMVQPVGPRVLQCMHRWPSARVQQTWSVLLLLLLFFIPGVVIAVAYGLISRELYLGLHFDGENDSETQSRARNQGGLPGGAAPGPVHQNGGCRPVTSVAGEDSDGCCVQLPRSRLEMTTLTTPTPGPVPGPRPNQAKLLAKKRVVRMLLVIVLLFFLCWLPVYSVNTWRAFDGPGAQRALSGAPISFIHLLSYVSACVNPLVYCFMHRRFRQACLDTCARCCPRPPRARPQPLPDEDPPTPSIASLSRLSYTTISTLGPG
Put plainly: Binding affinity by competitive inhibition of the radioligand [3H]pCCK-8 at Cholecystokinin type B receptor from rat cerebral cortex membrane. The format is tissue-based.

For assay [3], the system named is Rattus norvegicus. As to the kind of experiment: Compound (CCK1 antagonist) was administered orally for the effect of increase in plasma amylase activity induced by caerulein in rat at the dose of 0.1 mg/kg. As to conditions: route oral. The format is functional. The procedure, abridged:
(§1)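 Caerulein pancreatitis in fasted (24 h) male Wistar rats (190–210 g): four hourly sc injections of 10 µg/kg. Antagonist dosed orally (0.25 mL/100 g; 0.1 or 1 mg/kg) 60 min before the first caerulein injection. Plasma drawn 3 h after the final injection. Amylase and lipase activities read with commercial kits, in IU/mL. Comparisons by ANOVA plus Scheffé's test against caerulein.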

The subject of assay [4] is Rattus norvegicus. Put plainly: Compound (CCK1 antagonist) was administered orally for the effect of increase in plasma amylase activity induced by caerulein in rat at the dose of 1 mg/kg. The format is functional. As to conditions: route oral. The procedure, abridged: as §1
Assay [5] deals with Rattus norvegicus. As to the kind of experiment: Compound (CCK1 antagonist) was administered intraperitoneally for the effect of increase in plasma lipase activity induced by caerulein in rat at the dose of 0.1 mg/kg. Format: functional. As to conditions: route intraperitoneal. Put shortly: (§2)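 Male Wistar rats (190–210 g), fasted 24 h, given four sc caerulein injections (10 µg/kg) at hourly intervals. Antagonist given ip (0.25 mL/100 g; 0.1 or 1 mg/kg) 30 min before the first caerulein dose. Blood taken 3 h after the last injection. Plasma amylase and lipase measured by commercial kits, in IU/mL. Statistics by ANOVA with Scheffé's test against caerulein alone.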

Assay [6] deals with Rattus norvegicus. As to the kind of experiment: Compound (CCK1 antagonist) was administered intraperitoneally for the effect of increase in plasma lipase activity induced by caerulein in rat at the dose of 1 mg/kg. The format is functional. As to conditions: route intraperitoneal. Put shortly:
as §2

For assay [7], the system named is Rattus norvegicus. As to the kind of experiment: Compound (CCK1 antagonist) was administered orally for the effect of increase in plasma lipase activity induced by caerulein in rat at the dose of 1 mg/kg. Particulars: route oral. Format: functional. The procedure, abridged:
as §1

Assay [8] has as its system Rattus norvegicus. As to the kind of experiment: Compound (CCK1 antagonist) was administered intraperitoneally for the effect of increase in plasma amylase activity induced by caerulein in rat at the dose of 0.1 mg/kg. Format: functional. As to conditions: route intraperitoneal. Put shortly:
as §2

The test system of assay [9] is Rattus norvegicus. Put plainly: Compound (CCK1 antagonist) was administered intraperitoneally for the effect of increase in plasma amylase activity induced by caerulein in rat at the dose of 1 mg/kg. As to conditions: route intraperitoneal. Format: functional. The procedure, abridged:
as §2

Assay [10] concerns Rattus norvegicus. As to the kind of experiment: Compound (CCK1 antagonist) was administered orally for the effect of increase in plasma lipase activity induced by caerulein in rat at the dose of 0.1 mg/kg. As to conditions: route oral. Format: functional. The procedure, abridged:
as §1

`N[C@@H](Cc1c[nH]c2ccccc12)C(=O)N[C@H]1CCCN2C(=O)N(Cc3ccccc3)C(=O)C[C@@H]12`: the half-maximal inhibitory concentration (IC50) in assay [1] is more than 1 µM; in assay [2], more than 10 µM.
Consider `N#C[C@@H](N[C@@H]1CCCN2C(=O)N(Cc3ccccc3)C(=O)C[C@H]12)[C@H](Cc1c[nH]c2ccccc12)NC(=O)OCc1ccccc1`, for which the values for the concentration for half-maximal inhibition (IC50) in assay [1] and in assay [2] were more than 1 µM and more than 10 µM, respectively.
For `N[C@@H](Cc1c[nH]c2ccccc12)C(=O)N[C@@H]1CCCN2C(=O)N(Cc3ccccc3)C(=O)C[C@H]12`, the half-maximal inhibitory concentration (IC50) is more than 1 µM in [1] and more than 10 µM in assay [2].
The matching figures for `O=C(N[C@H]1CCCN2C(=O)N(Cc3ccccc3)C(=O)C[C@@H]12)[C@H](Cc1c[nH]c2ccccc12)NC(=O)C12CC3CC(CC(C3)C1)C2`: 0.486 µM and 4.39 µM.
`CC(C)(C)OC(=O)N1Cc2[nH]c3ccccc3c2CC1C(=O)N[C@H]1CCCN2C(=O)N(Cc3ccccc3)C(=O)C[C@@H]12` (stereo not given in full): the half-inhibitory concentration (IC50) in [1] was more than 1 µM; in assay [2], more than 10 µM.
Regarding `O=C(Cc1c[nH]c2ccccc12)N[C@H]1CCCN2C(=O)N(Cc3ccccc3)C(=O)C[C@@H]12.O=C(N[C@@H]1CCCN2C(=O)N(Cc3ccccc3)C(=O)C[C@H]12)c1c[nH]c2ccccc12`, the values for the IC50 in assay [1] and in assay [2] were more than 1 µM and more than 10 µM, respectively.
For `O=C(N[C@@H]1CCCN2C(=O)N(Cc3ccccc3)C(=O)C[C@@H]12)c1cc2ccccc2[nH]1.O=C(N[C@H]1CCCN2C(=O)N(Cc3ccccc3)C(=O)C[C@H]12)c1cc2ccccc2[nH]1`, in that order: more than 1 µM and more than 10 µM.
Take `CC(C)(C)OC(=O)N[C@](C)(Cc1c[nH]c2ccccc12)C(=O)N[C@@H]1CCCN2C(=O)N(Cc3ccccc3)C(=O)C[C@@H]12.CC(C)(C)OC(=O)N[C@](C)(Cc1c[nH]c2ccccc12)C(=O)N[C@H]1CCCN2C(=O)N(Cc3ccccc3)C(=O)C[C@H]12`: the IC50 in [2] was more than 10 µM.
Consider `CC(C)(C)OC(=O)N[C@@H](Cc1c[nH]c2ccccc12)C(=O)N[C@H]1CCCN2C(=O)N(Cc3ccccc3)C(=O)C[C@@H]12`, for which the half-maximal inhibitory concentration (IC50) in assay [1] was found to be 0.0227 µM; in assay [2], 6.15 µM.
For `CC(C)(C)OC(=O)N[C@@H](Cc1ccccc1)C(=O)N[C@@H]1CCCN2C(=O)N(Cc3ccccc3)C(=O)C[C@H]12`, in that order: 0.0657 µM and more than 10 µM.
Turning to `CC(C)(C)OC(=O)N1Cc2[nH]c3ccccc3c2CC1C(=O)N[C@@H]1CCCN2C(=O)N(Cc3ccccc3)C(=O)C[C@H]12` (stereo not given in full), the half-maximal inhibitory concentration (IC50) in assay [2] is more than 10 µM.
Take `N#C[C@H](N[C@@H]1CCCN2C(=O)N(Cc3ccccc3)C(=O)C[C@H]12)[C@H](Cc1c[nH]c2ccccc12)NC(=O)OCc1ccccc1`: the half-maximal inhibitory concentration (IC50) was more than 1 µM in assay [1] and more than 10 µM in assay [2].
As for `CC(C)(C)OC(=O)N[C@H](CN[C@@H]1CCCN2C(=O)N(Cc3ccccc3)C(=O)C[C@H]12)Cc1c[nH]c2ccccc12`, the IC50 in assay [1] is more than 1 µM; in assay [2], more than 10 µM.
For `CC(C)(C)OC(=O)N[C@@](C)(Cc1c[nH]c2ccccc12)C(=O)N[C@@H]1CCCN2C(=O)N(Cc3ccccc3)C(=O)C[C@@H]12.CC(C)(C)OC(=O)N[C@@](C)(Cc1c[nH]c2ccccc12)C(=O)N[C@H]1CCCN2C(=O)N(Cc3ccccc3)C(=O)C[C@H]12` (single isomer, unassigned), in that order: 0.0424 µM and more than 10 µM.
The matching figures for `O=C(N[C@@H](Cc1c[nH]c2ccccc12)C(=O)N[C@H]1CCCN2C(=O)N(Cc3ccccc3)C(=O)CC12)OC1C2CC3CC(C2)CC1C3` (single isomer, unassigned): 0.34 µM and 3.43 µM.
The matching figures for `CC(C)(C)OC(=O)N[C@@H](Cc1c[nH]c2ccccc12)[C@H](C#N)N[C@@H]1CCCN2C(=O)N(Cc3ccccc3)C(=O)CC12` (single isomer, unassigned): 0.00769 µM and more than 10 µM.
`CC(C)(C)OC(=O)N[C@@H](Cc1c[nH]c2ccccc12)[C@@H](C#N)N[C@@H]1CCCN2C(=O)N(Cc3ccccc3)C(=O)CC12` (single isomer, unassigned): the IC50 is 0.0326 µM in assay [1] and more than 10 µM in [2].
Regarding `CC(C)(C)NC(=O)N[C@@H](Cc1c[nH]c2ccccc12)C(=O)N[C@@H]1CCCN2C(=O)N(Cc3ccccc3)C(=O)CC12` (single isomer, unassigned), the concentration for half-maximal inhibition (IC50) in assay [1] was 0.00091 µM; in assay [2], more than 10 µM. For the same molecule, the “Increase in plasma amylase” value is reported as 28939 IU ml-1 with Rattus norvegicus [3], 19967 IU ml-1 with Rattus norvegicus [4], 27103 IU ml-1 in the assay with Rattus norvegicus [8] and 5326 IU ml-1 with Rattus norvegicus [9]. Besides, the “Increase in plasma lipase” value turned out to be 1667 IU ml-1 in the assay with Rattus norvegicus [5], 36 IU ml-1 in the assay with Rattus norvegicus [6], 1062 IU ml-1 in the assay on Rattus norvegicus [7] and 2200 IU ml-1 in the assay on Rattus norvegicus [10].
Regarding `CC(C)(C)CC(=O)N[C@@H](Cc1c[nH]c2ccccc12)C(=O)N[C@@H]1CCCN2C(=O)N(Cc3ccccc3)C(=O)CC12` (single isomer, unassigned), the half-maximal inhibitory concentration (IC50) in [1] was 0.00443 µM; in [2], more than 10 µM. The “Increase in plasma amylase” value in the assay on Rattus norvegicus [3] is reported as 51420 IU ml-1; in the assay on Rattus norvegicus [4] it was 46591 IU ml-1; in the assay with Rattus norvegicus [8] it was 61102 IU ml-1; in the assay with Rattus norvegicus [9], 28015 IU ml-1. The “Increase in plasma lipase” value with Rattus norvegicus [5] is 2956 IU ml-1; with Rattus norvegicus [6] it was 1140 IU ml-1; with Rattus norvegicus [7] it was 3375 IU ml-1; in the assay on Rattus norvegicus [10], 3089 IU ml-1.
As to `CC(C)(C)OC(=O)N[C@@H](Cc1c[nH]c2ccccc12)C(=O)N[C@@H]1CCCN2C(=O)N(Cc3ccccc3)C(=O)CC12` (single isomer, unassigned) [IQM-95333], the results for the half-maximal inhibitory concentration (IC50) in [1] and in assay [2] were 0.00159 µM and more than 10 µM, respectively. For the same molecule, the “Increase in plasma amylase” value came out at 37753 IU ml-1 in the assay on Rattus norvegicus [3], 31205 IU ml-1 with Rattus norvegicus [4], 35985 IU ml-1 with Rattus norvegicus [8] and 2721 IU ml-1 in the assay on Rattus norvegicus [9]. In addition, the “Increase in plasma lipase” value with Rattus norvegicus [5] was determined as 1943 IU ml-1; with Rattus norvegicus [6] it was 112 IU ml-1; with Rattus norvegicus [7] it was 1948 IU ml-1; in the assay with Rattus norvegicus [10] it was 2837 IU ml-1.
On to `CN1C(=O)[C@@H](NC(=O)c2cc3ccccc3[nH]2)N=C(c2ccccc2)c2ccccc21` [DEVAZEPIDE], for which the “Increase in plasma amylase” value is 7733 IU ml-1 in the assay on Rattus norvegicus [3], 4578 IU ml-1 in the assay on Rattus norvegicus [4], 8793 IU ml-1 in the assay with Rattus norvegicus [8] and 3650 IU ml-1 in the assay on Rattus norvegicus [9]. Besides, the “Increase in plasma lipase” value with Rattus norvegicus [5] came out at 125 IU ml-1; with Rattus norvegicus [6], 26 IU ml-1; in the assay on Rattus norvegicus [7], 57 IU ml-1; in the assay with Rattus norvegicus [10] it was 871 IU ml-1.

As a reminder, the IC50 is the concentration that gives 50% inhibition. The low end stands for greater potency in that assay, the high end for weaker potency in that assay.
